CHT PAM: CHT positive allosteric modulators, primary screen, cell-based, membrane potential dye, choline EC20 | CHT-expressing cells; hits give high values; LV-AA mutant CHT in HEK293 cells | 310,000 compounds, 0.49% hits | High affinity choline transporter 1 (Homo sapiens), Q9GZV3 | B-score at 10 µM;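 active = initial fluorescence not abnormally high and integrated response B-score, plate-corrected, over 3 SD above library mean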
Target sequence (Q9GZV3 whole entry, looked up): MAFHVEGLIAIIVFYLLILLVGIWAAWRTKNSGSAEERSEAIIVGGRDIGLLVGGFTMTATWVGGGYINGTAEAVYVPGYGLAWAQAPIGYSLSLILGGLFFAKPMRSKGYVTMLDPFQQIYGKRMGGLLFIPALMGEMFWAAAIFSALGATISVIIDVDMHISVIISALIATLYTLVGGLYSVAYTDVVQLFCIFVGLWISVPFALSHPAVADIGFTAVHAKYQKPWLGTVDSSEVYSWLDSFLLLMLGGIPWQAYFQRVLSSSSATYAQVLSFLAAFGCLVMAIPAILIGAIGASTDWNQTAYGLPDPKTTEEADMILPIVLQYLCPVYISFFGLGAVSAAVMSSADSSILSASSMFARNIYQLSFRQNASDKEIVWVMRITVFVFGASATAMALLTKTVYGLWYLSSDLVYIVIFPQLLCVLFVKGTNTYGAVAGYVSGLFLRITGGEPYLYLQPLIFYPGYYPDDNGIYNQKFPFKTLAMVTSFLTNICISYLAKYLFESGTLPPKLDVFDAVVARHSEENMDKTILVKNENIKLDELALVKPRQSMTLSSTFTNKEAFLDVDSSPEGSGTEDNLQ
ANO1 activ: TMEM16A chloride channel activators or potentiators, primary screen, cell-based, HTS. HEK293 TMEM16A/YFP-H148Q/I152L, iodide quench fluorescence; hits give low values. B-score at 10 µM. 340,000 compounds, 0.3% hits;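 active = fluorescence-ratio B-score plate-corrected deviation score at least 3 library SD below zero, with starting fluorescence score within 5 deviations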;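 note: channel opened by trigger with iodide after compound preincubation; score built on the fluorescence ratio of max minus min over baseline; more negative score means more quench and so TMEM16A activation or potentiation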
ANO1 block: TMEM16A chloride channel inhibitors, primary screen, cell-based, HTS | Anoctamin-1 (Mus musculus), Q8BHY3 | 310,000 compounds, 1.2% hits | normalized B-score (activity score, 25-100; higher = stronger inhibition) at 10 µM | HEK293 TMEM16A/YFP iodide influx fluorescence, ionomycin;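 active = ratio plate-corrected score three or more library SD toward inhibition, starting fluorescence score within five deviations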;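 note: score derived from kinetic fluorescence span divided by baseline fluorescence per well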
IMP-1 inhibitor: IMP-1 metallo-beta-lactamase inhibitors, primary screen, biochemical, epi-absorbance readout, Pseudomonas aeruginosa enzyme; purified IMP-1, nitrocefin hydrolysis, epi-absorbance fluorescence; metallo-beta-lactamase IMP-1 (Pseudomonas aeruginosa); AID 1556, 2009; 290,000 compounds, 0.45% hits; inhibition, % at 5.6 µM;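 active = inhibition above the mean plus 3 SD of all compounds in the same screening run, cut at about 4.5% in these data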;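 note: 0% = IMP-1 with DMSO and 100% = DMSO wells lacking enzyme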
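Test system: recombinant IMP-1 enzyme, purified / Medium: HEPES buffer pH 7.1 with ZnSO4 and Brij 35 / Doses: single dose, 5.6 µM / Times: 25 °C, 15 min preincubation, 25 min reaction / Detection: Epi-absorbance via hydrolysed-nitrocefin quenching of white-plate fluorescence, 480/530 nm, EDTA stop / Evaluation: percent inhibition from optical density relative to buffer-blank wells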
CHT block: inhibitors of human choline transporter CHT; High affinity choline transporter 1 (Homo sapiens), Q9GZV3; CHT-expressing cells, membrane potential dye, choline response; hits give low values; B-score at 10 µM; 310,000 compounds, 0.86% hits; AID 488975, 2010;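 active = B-score over 3 SD under the library average, and starting fluorescence ratio not unusually high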;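 note: choline stimulus applied at its EC90 after an EC20 pre-addition; B-score computed on integrated fluorescence ratio after choline addition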
VIM-2 inhibitor: VIM-2 metallo-beta-lactamase inhibitors, primary screen, biochemical, epi-absorbance readout, Pseudomonas aeruginosa enzyme; AID 1527, 2009; inhibition, % at 5.6 µM; purified VIM-2, nitrocefin hydrolysis, epi-absorbance fluorescence; 290,000 compounds, 0.89% hits;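 active = inhibition above the mean of all tested compounds plus 3 SD, cutoff set per screening run, cut at about 7.5% in these data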;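 note: red hydrolysis product quenches plate fluorescence so inhibitors raise well fluorescence; 0% = enzyme with DMSO and 100% = DMSO without enzyme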
The depositor's hits bear a star; i = inactive; . = not tested or not shown. An excerpt weighted towards active compounds, which were near 3.4% of everything screened.

SMILES | CHT PAM | ANO1 activ | ANO1 block | IMP-1 inhibitor | CHT block | VIM-2 inhibitor
O=C(Nc1ccncc1)Nc1ccncc1 | 10* | i | i | -3 | i | 0
COc1ccc(-c2nn3c(-c4cccc(C)c4)nnc3s2)cc1OC | i | i | i | -2 | i | 4
O=C(COC(=O)c1cc(NS(=O)(=O)c2cccs2)ccc1O)Nc1ccccc1 | i | i | i | -3 | i | -2
Cc1nc2ccc(NS(=O)(=O)c3ccc(Br)cc3)cc2s1 | . | i | . | . | . | .
Cc1ccc(C(=O)Cn2ncsc2=N)cc1 | i | i | i | 25* | i | -2
COC(=O)c1ccc(C)c(NC(=O)CSc2sc3c(O)cc(=O)[nH]c3c2C#N)c1 | i | i | i | -6 | i | -4
O=C(CCOc1ccccc1)NNC(=O)c1ccccc1 | . | i | . | . | . | .
NS(=O)(=O)c1cc(C(=O)N=Nc2c(O)[nH]c3ccccc23)ccc1Cl | i | i | i | -3 | i | -1
CC(C)C(=O)Nc1nnc(CSCc2ccccc2F)s1 | i | i | i | -1 | i | 10*
CCN1C(=O)/C(=C2\SC(=S)N(NC(=O)c3ccccc3O)C2=O)c2ccccc21 | i | i | 100* | -6 | i | -2
c1ccc(N2CCN(c3ncnc4c3oc3ccccc34)CC2)cc1 | i | i | i | -1 | i | -1
Cc1ccc(S(=O)(=O)N2CCN(C(=O)COC(=O)COc3cccc(C(F)(F)F)c3)CC2)c(C)c1 | . | i | . | . | . | .
O=C(Nc1ccc2c(c1)CCC2)c1cc2ccccc2o1 | i | -5.7* | i | -5 | i | -4
CCC(=O)Nc1nc2c(OC)ccc(OC)c2s1 | i | i | i | 4.9* | i | -1
CC(C)(O)c1[nH]c2ccc(C#N)cc2c1C(C)(C)O | i | . | i | 4.9* | i | 3
CC(C)(c1ccccc1)c1ccc(OCCN2CCOCC2)cc1 | i | i | i | 4.9* | i | 1
Cc1nn(CCc2nn[nH]n2)c2nc(-c3ccc(C4CCCCC4)cc3)cc(C(F)(F)F)c12 | i | i | 100* | -4 | i | -4
O=C(O)COc1ccc2c(c1)CCCC2 | i | i | i | -2 | i | 0
Cc1ccc(NC(=O)c2c(-c3c(F)cccc3Cl)noc2C)cc1F | i | i | i | 41* | i | 7
Cc1cccc(N2CCN(C(=O)c3cc(S(=O)(=O)N4CCOCC4)cn3C)CC2C)c1 (stereo unspecified) | i | i | i | -1 | i | -1
S=C(Nc1ccc(-c2nc3ccccc3[nH]2)cc1)Nc1cccnc1 | i | i | i | -1 | i | 0
COCCn1c(SCC(=O)Nc2cc(C)on2)nnc1-c1ccccc1 | i | i | i | -1 | i | -1
COc1cc(C2CC(=O)c3c([nH]c(C(=O)OCCOC(C)C)c3C)C2)cc(OC)c1OC (stereo unspecified) | i | i | 100* | -4 | i | -4
CN1CCc2c(sc(NC(=O)c3ccc(S(=O)(=O)N4CCc5ccccc54)cc3)c2C(N)=O)C1 | i | . | i | -1 | i | 3
CC(C)CN=Cc1c(O)c([N+](=O)[O-])cc2oc3c(c12)CCCC3 | i | i | i | 10* | i | -3
SMILES | CHT PAM | ANO1 activ | ANO1 block | IMP-1 inhibitor | CHT block | VIM-2 inhibitor
CCOc1ccc(N(C)c2ccc(/C=C3/SC(=S)NC3=O)cc2)cc1 | i | i | i | 6.5* | i | 2
CC(Oc1ccc(F)cc1)C(=O)Nc1ccccc1N1CCCCC1 (stereo unspecified) | i | -21* | i | -3 | i | -4
Fc1ccc(Cn2ccc(-c3cnc(-c4ccccc4)s3)n2)cc1 | i | i | 100* | -2 | i | -1
CCOCCCNC(=O)C(NC(=O)Cc1c[nH]c2ccccc12)c1ccccc1 (stereo unspecified) | i | i | i | -3 | i | -4
O=C(NCCCNC(=O)c1ccccc1F)c1ccco1 | i | i | i | -2 | i | -4
CC(C)(C)c1ccc(C(=O)NCCC(=O)N2CCN(c3ncccn3)CC2)cc1 | i | i | 100* | -2 | i | -5
C=CCNc1nc(NC(C)(C)CO)nc(OCC)n1 | i | i | i | 28* | i | -5
COc1ccc(-c2c(C(F)(F)F)nn(C)c2NC(=O)c2ccco2)cc1 | i | i | i | -3 | i | -2
COc1ccc(-c2cc(C(=O)Nc3cccc(O)c3)no2)cc1 | i | i | i | -3 | i | -2
COc1ccc(-c2cc(C(F)(F)F)c(C#N)c(SCC(=O)O)n2)cc1OC | i | . | i | -4 | i | -2
COc1cc(C(=O)NS(=O)(=O)c2ccccc2C)ccc1Cc1cn(C)c2ccc(NC(=O)OC3CCCC3)cc12 | i | . | 100* | 1 | i | -1
COc1ccc(C)cc1Nc1n[n+](C)c(-c2ccc(O)cc2O)s1 | i | i | i | 1 | i | -2
N#CC1=C(S)N(c2ccccc2)C2(CCCCC2)NC1=O | i | -5* | i | 1 | i | 2
O=C(NNC(=O)c1cc2ccccc2oc1=O)c1ccccc1[N+](=O)[O-] | i | i | i | -4 | i | 0
CCCN(CCC)CCCNC(=O)c1cc2c(=O)[nH]c3ccccc3c2n1C | i | i | i | -1 | i | 8.9*
Cc1ccc(OC/C(O)=C(\C#N)c2nc3ccccc3s2)cc1 | i | i | 100* | 0 | i | -6
COc1ccc(OCCN2C(=O)c3cccc(N)c3C2=O)cc1 | i | i | i | -3 | i | 2
Cc1[nH]n(-c2ccc(Cl)cc2)c(=O)c1/C=N/c1nnc(-c2ccccc2)s1 | i | i | 25* | -1 | i | -2
CN(C(=O)COC(=O)/C=C/c1ccc(F)cc1)c1c(N)n(Cc2ccccc2)c(=O)[nH]c1=O | i | i | i | . | i | .
C=CCn1c(SCC(=O)N(C)C)nc2sc3c(c2c1=O)CCC3 | i | i | i | -1 | i | 8.4*

From PubChem BioAssay
